{"source": "ChEMBL document CHEMBL1137490", "about": "“Design, synthesis and cardioprotective effect of a new class of dual-acting agents: phenolic tetrahydro-beta-carboline RGD peptidomimetic conjugates” (Bioorg Med Chem, 2007)", "key": {"Aorta [1]": {"system": "Aorta", "experiment": "Scavenging activity against nitric oxide radical generation in Wistar rat aortic strips cells assessed as inhibition of acetylcholine-induced vasorelaxation at 0.01 umol/L"}, "Aorta [2]": {"system": "Aorta", "experiment": "Scavenging activity against nitric oxide radical generation in Wistar rat aortic strips cells assessed as inhibition of acetylcholine-induced vasorelaxation at 0.1 umol/L"}, "Aorta [3]": {"system": "Aorta", "experiment": "Scavenging activity against nitric oxide radical generation in Wistar rat aortic strips cells assessed as inhibition of acetylcholine-induced vasorelaxation at 1 umol/L", "format": "functional, tissue-based", "summary_of_the_method": "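Rat aortic strips in 37 °C oxygenated (95% O2/5% CO2) Krebs, pH 7.4, on tension transducers. Precontracted with noradrenaline (final 10^-9 mol/L), washed, stabilized 30 min, recontracted; at peak, compound in water (final 10^-6 mol/L) or NS added, then ACh (final 10^-6 mol/L). Percent inhibition of ACh-induced relaxation recorded.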"}, "Rattus norvegicus [4]": {"species_on_record": "Rattus norvegicus", "experiment": "Antithrombotic effect in Wistar rat assessed as reduction in dry thrombus mass at 5 umol/L", "format": "functional", "summary_of_the_method": "(§1)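 Male Wistar rats 250-300 g, sodium pentobarbital 80.0 mg/kg ip; arteriovenous shunt (polyethylene tube with weighed 6 cm thread, sodium heparin 50 IU/mL in NS) from right carotid to left jugular vein. Compound dissolved in NS just before use, kept on ice, injected via tube; NS vehicle. Blood flowed 15 min; wet thrombus weighed, dry weight after 2 weeks in desiccator.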"}, "Rattus norvegicus [5]": {"species_on_record": "Rattus norvegicus", "experiment": "Antithrombotic effect in Wistar rat assessed as reduction in wet thrombus mass at 5 umol/L", "format": "functional", "summary_of_the_method": "as §1"}, "PC-12 [6]": {"system": "PC-12", "experiment": "Scavenging activity against […] generation in rat PC12 cells assessed as cell survival by MTT assay", "format": "functional, cell-based", "summary_of_the_method": "(§2)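 PC12 cells in DMEM with 10% heat-inactivated horse serum, 5% FBS, 1.0 mM pyruvate, penicillin/streptomycin, 37 °C, 5% CO2; seeded 20,000/well on poly-L-lysine, 24 h attachment. Pretreated 1 h with 12.5–200 µM. Insult: 2 mM SNP 2 h (NO), 1 mM H2O2 1 h, or 1 mM H2O2/30 µM Fe(II) 1 h (•OH). For SNP, fresh media then 14 h culture. Survival by MTT; EC50 (µM).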"}, "PC-12 [7]": {"system": "PC-12", "experiment": "Scavenging activity against nitric oxide radical generation in rat PC12 cells assessed as cell survival by MTT assay", "format": "functional, cell-based", "summary_of_the_method": "as §2"}, "PC-12 [8]": {"system": "PC-12", "experiment": "Scavenging activity against hydrogen peroxide radical generation in rat PC12 cells assessed as cell survival by MTT assay", "format": "functional, cell-based", "summary_of_the_method": "as §2"}, "Rattus norvegicus [9]": {"system": "Rattus norvegicus", "experiment": "Reduction in infarct size in ischemia reperfusion Wistar rat model assessed as infarct size over risk zone at 10 mg/kg", "format": "functional", "parameters": "scale not given: the % may be the effect or the level left", "summary_of_the_method": "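Male Wistar rats 250-300 g, pentobarbital 80.0 mg/kg ip; left coronary artery occluded 30 min by snare, then 120 min reperfusion. Compound 10 mg/kg in DMSO–0.9% NaCl (1:103 v/v) infused transjugularly 15 min before occlusion. Ventricular 1 mm slices stained with 1% TTC 15 min at 37 °C, with Evans blue for area at risk; infarct/risk zone %, n = 8, mean ± SE, t-test.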"}, "Rattus norvegicus [10]": {"species_on_record": "Rattus norvegicus", "experiment": "Protective effect in sham ischemia reperfusion Wistar rat model assessed as malondialdehyde per mg of protein", "format": "functional"}, "Rattus norvegicus [11]": {"species_on_record": "Rattus norvegicus", "experiment": "Protective effect in ischemia reperfusion Wistar rat model assessed as malondialdehyde per mg of protein", "format": "functional"}}, "note": "Residues, ends and D or L forms follow the SMILES beside them.", "data": [{"smiles": "COc1cc(C2N[C@H](C(=O)N[C@@H](CCCNC(=N)N)C(=O)NNCC(=O)N[C@H](CC(=O)O)C(=O)N[C@H](C(=O)O)C(C)C)Cc3c2[nH]c2ccccc32)cc(OC)c1O", "note": "(stereo partly drawn)", "values": [{"measurement": "inhibition", "setting": "Aorta [1]", "result": 14.1, "unit": "%"}, {"measurement": "inhibition", "setting": "Aorta [2]", "result": 71, "unit": "%"}, {"measurement": "inhibition", "setting": "Aorta [3]", "result": 95.8, "unit": "%"}]}, {"smiles": "CC(C)[C@H](NC(=O)CN(CC(=O)O)NC(=O)CNC(=O)[C@@H](N)CCCNC(=N)N)C(=O)O", "values": [{"measurement": "Activity", "setting": "Rattus norvegicus [4]", "result": 7.83, "unit": "mg"}, {"measurement": "Activity", "setting": "Rattus norvegicus [5]", "result": 41.8, "unit": "mg"}]}, {"smiles": "CC(C)[C@H](NC(=O)[C@H](CC(=O)O)NC(=O)CNNC(=O)[C@@H](N)CCCNC(=N)N)C(=O)O", "values": [{"measurement": "Activity", "setting": "Rattus norvegicus [4]", "result": 7.05, "unit": "mg"}, {"measurement": "Activity", "setting": "Rattus norvegicus [5]", "result": 34.98, "unit": "mg"}]}, {"smiles": "COc1cc(C2N[C@H](C(=O)N[C@@H](CCCNC(=N)N)C(=O)NNCC(=O)N[C@@H](CC(=O)O)C(=O)N[C@H](C(=O)O)C(C)C)Cc3c2[nH]c2ccccc32)cc(OC)c1O", "note": "(stereo partly drawn) [listing 1 of 2 here]", "values": [{"measurement": "EC50", "setting": "PC-12 [6]", "result": 90.3, "unit": "µM"}, {"measurement": "EC50", "setting": "PC-12 [7]", "result": 91.2, "unit": "µM"}, {"measurement": "EC50", "setting": "PC-12 [8]", "result": 41.2, "unit": "µM"}]}, {"smiles": "COc1cc(C2N[C@H](C(=O)O)Cc3c2[nH]c2ccccc32)cc(OC)c1O", "note": "(stereo partly drawn)", "values": [{"measurement": "EC50", "setting": "PC-12 [6]", "result": 85.9, "unit": "µM"}, {"measurement": "inhibition", "setting": "Aorta [1]", "result": 10.8, "unit": "%"}, {"measurement": "Activity", "setting": "Rattus norvegicus [4]", "result": 8.03, "unit": "mg"}, {"measurement": "Activity", "setting": "Rattus norvegicus [5]", "result": 44.01, "unit": "mg"}, {"measurement": "inhibition", "setting": "Aorta [2]", "result": 55.3, "unit": "%"}, {"measurement": "inhibition", "setting": "Aorta [3]", "result": 81, "unit": "%"}, {"measurement": "EC50", "setting": "PC-12 [7]", "result": 88.4, "unit": "µM"}, {"measurement": "EC50", "setting": "PC-12 [8]", "result": 34.5, "unit": "µM"}]}, {"smiles": "COc1cc(C2N[C@H](C(=O)N[C@@H](CCCNC(=N)N)C(=O)NCC(=O)NN(CC(=O)O)CC(=O)N[C@H](C(=O)O)C(C)C)Cc3c2[nH]c2ccccc32)cc(OC)c1O", "note": "(stereo partly drawn)", "values": [{"measurement": "EC50", "setting": "PC-12 [6]", "result": 93.2, "unit": "µM"}, {"measurement": "inhibition", "setting": "Aorta [1]", "result": 13, "unit": "%"}, {"measurement": "Activity", "setting": "Rattus norvegicus [4]", "result": 4.85, "unit": "mg"}, {"measurement": "Activity", "setting": "Rattus norvegicus [5]", "result": 25.46, "unit": "mg"}, {"measurement": "inhibition", "setting": "Aorta [2]", "result": 63.7, "unit": "%"}, {"measurement": "inhibition", "setting": "Aorta [3]", "result": 90.1, "unit": "%"}, {"measurement": "EC50", "setting": "PC-12 [7]", "result": 90.2, "unit": "µM"}, {"measurement": "EC50", "setting": "PC-12 [8]", "result": 45.7, "unit": "µM"}]}, {"smiles": "COc1cc(C2N[C@H](C(=O)NN(CCCNC(=N)N)CC(=O)NCC(=O)N[C@@H](CC(=O)O)C(=O)N[C@H](C(=O)O)C(C)C)Cc3c2[nH]c2ccccc32)cc(OC)c1O", "note": "(stereo partly drawn) [listing 1 of 2 here]", "values": [{"measurement": "EC50", "setting": "PC-12 [6]", "result": 95.1, "unit": "µM"}, {"measurement": "EC50", "setting": "PC-12 [7]", "result": 96.5, "unit": "µM"}, {"measurement": "EC50", "setting": "PC-12 [8]", "result": 75.4, "unit": "µM"}]}, {"smiles": "CC(C)[C@H](NC(=O)[C@H](CC(=O)O)NC(=O)CNC(=O)[C@@H](N)CCCNC(=N)N)C(=O)O", "note": "(H-RGDV-OH)", "values": [{"measurement": "Activity", "setting": "Rattus norvegicus [4]", "result": 6.78, "unit": "mg"}, {"measurement": "Activity", "setting": "Rattus norvegicus [5]", "result": 35.75, "unit": "mg"}]}, {"smiles": "CC(C)[C@H](NC(=O)[C@H](CC(=O)O)NC(=O)CNC(=O)CN(N)CCCNC(=N)N)C(=O)O", "values": [{"measurement": "Activity", "setting": "Rattus norvegicus [4]", "result": 4.39, "unit": "mg"}, {"measurement": "Activity", "setting": "Rattus norvegicus [5]", "result": 27.04, "unit": "mg"}]}, {"smiles": "COc1cc(C2N[C@H](C(=O)N[C@@H](CCCNC(=N)N)C(=O)NNCC(=O)N[C@@H](CC(=O)O)C(=O)N[C@H](C(=O)O)C(C)C)Cc3c2[nH]c2ccccc32)cc(OC)c1O", "note": "(stereo partly drawn) [listing 2 of 2 here]", "values": [{"measurement": "Activity", "setting": "Rattus norvegicus [4]", "result": 3.79, "unit": "mg"}, {"measurement": "Activity", "setting": "Rattus norvegicus [5]", "result": 24.54, "unit": "mg"}]}, {"smiles": "COc1cc(C2N[C@H](C(=O)NN(CCCNC(=N)N)CC(=O)NCC(=O)N[C@H](CC(=O)O)C(=O)N[C@H](C(=O)O)C(C)C)Cc3c2[nH]c2ccccc32)cc(OC)c1O", "note": "(stereo partly drawn)", "values": [{"measurement": "inhibition", "setting": "Aorta [1]", "result": 28.3, "unit": "%"}, {"measurement": "inhibition", "setting": "Aorta [2]", "result": 75.3, "unit": "%"}, {"measurement": "inhibition", "setting": "Aorta [3]", "result": 97.2, "unit": "%"}]}, {"smiles": "COc1cc(C2N[C@H](C(=O)NN(CCCNC(=N)N)CC(=O)NCC(=O)N[C@@H](CC(=O)O)C(=O)N[C@H](C(=O)O)C(C)C)Cc3c2[nH]c2ccccc32)cc(OC)c1O", "note": "(stereo partly drawn) [listing 2 of 2 here]", "values": [{"measurement": "Activity", "setting": "Rattus norvegicus [9]", "result": 35, "unit": "%"}, {"measurement": "Activity", "setting": "Rattus norvegicus [4]", "result": 2.23, "unit": "mg"}, {"measurement": "Activity", "setting": "Rattus norvegicus [10]", "result": 2.52, "unit": "nmol/mg"}, {"measurement": "Activity", "setting": "Rattus norvegicus [5]", "result": 21.05, "unit": "mg"}, {"measurement": "Activity", "setting": "Rattus norvegicus [11]", "result": 2.91, "unit": "nmol/mg"}]}]}
